Test [1] concerns the target T1, EKC/KEOPS complex subunit TP53RK (Homo sapiens) (UniProt Q96S44).
T1 sequence (whole entry): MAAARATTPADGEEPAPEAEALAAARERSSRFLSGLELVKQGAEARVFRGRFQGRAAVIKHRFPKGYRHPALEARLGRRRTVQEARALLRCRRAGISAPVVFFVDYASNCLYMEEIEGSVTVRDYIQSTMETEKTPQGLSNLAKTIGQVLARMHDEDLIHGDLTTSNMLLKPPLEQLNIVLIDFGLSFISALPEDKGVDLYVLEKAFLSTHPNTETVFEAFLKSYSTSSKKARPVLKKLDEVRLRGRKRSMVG
The test can be described thus: Inhibition of PRPK in human HeLa cells lysate at 2 uM pre incubated for 15 mins followed by ATP acyl phosphate probe addition and measured after 10 mins by LC-MS/MS analysis relative to control. Type of test: subcellular. To be noted: time 25.0 min.

Test [2] deals with Epidermal growth factor receptor (Homo sapiens, UniProt P00533). The test can be described thus: Inhibition of EGFR in human HeLa cells lysate at 2 uM pre incubated for 15 mins followed by ATP acyl phosphate probe addition and measured after 10 mins by LC-MS/MS analysis relative to control. To be noted: time 25.0 min. Format: subcellular.
Test [3] has as its target Serine/threonine-protein kinase 16 (Homo sapiens, UniProt O75716). The test can be described thus: Inhibition of MPSK1 in human HeLa cells lysate pre incubated for 15 mins followed by ATP acyl phosphate probe addition and measured after 10 mins by LC-MS/MS analysis. Format: subcellular.
Test [4] has as its target Glycogen synthase kinase-3 alpha (Homo sapiens, UniProt P49840). The test can be described thus: Inhibition of GSK3A in human HeLa cells lysate at 50 uM pre incubated for 15 mins followed by ATP acyl phosphate probe addition and measured after 10 mins by LC-MS/MS analysis relative to control. The conditions noted are these: time 25.0 min. Type of test: subcellular.
Test [5] is described as follows: Inhibition of KHS1/2 in human HeLa cells lysate at 50 uM pre incubated for 15 mins followed by ATP acyl phosphate probe addition and measured after 10 mins by LC-MS/MS analysis relative to control. The conditions noted are these: 25 min, condition cancer.
For test [6], the target named is Calcium/calmodulin-dependent protein kinase type 1D (Homo sapiens, UniProt Q8IU85). The test is described as follows: Inhibition of CAMK1d in human HeLa cells lysate at 2 uM pre incubated for 15 mins followed by ATP acyl phosphate probe addition and measured after 10 mins by LC-MS/MS analysis relative to control. Type of test: subcellular. The conditions noted are these: time 25.0 min. Put shortly: (§1)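 KiNativ-type profiling in HeLa lysate (5 mg/mL total protein). Lysate preincubated 15 min with inhibitor at 50, 10, 2, 0.8 or 0 μM, then ATP or ADP acylphosphate probe added (5 μM final) for 10 min. Reaction stopped with urea and analysed by targeted MS, using up to four fragment ions per kinase peptide-probe conjugate. % inhibition calculated against untreated lysate. Duplicate reactions.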

The nature of test [7]: Inhibition of MAP3K5/MAP3K6/MAP3K15 in human HeLa cells lysate at 50 uM pre incubated for 15 mins followed by ATP acyl phosphate probe addition and measured after 10 mins by LC-MS/MS analysis relative to control. To be noted: 25 min, condition cancer.
For test [8], the target named is STE20-like serine/threonine-protein kinase (Homo sapiens, UniProt Q9H2G2). The test can be described thus: Inhibition of SLK in human HeLa cells lysate at 2 uM pre incubated for 15 mins followed by ADP acyl phosphate probe addition and measured after 10 mins by LC-MS/MS analysis relative to control. Format: subcellular. The conditions noted are these: time 25.0 min.

Test [9] deals with Microtubule-associated serine/threonine-protein kinase 3 (Homo sapiens, UniProt O60307). The test can be described thus: Inhibition of MAST3 in human HeLa cells lysate at 2 uM pre incubated for 15 mins followed by ATP acyl phosphate probe addition and measured after 10 mins by LC-MS/MS analysis relative to control. Format: subcellular. To be noted: time 25.0 min.
Chain of Microtubule-associated serine/threonine-protein kinase 3 (O60307 whole entry): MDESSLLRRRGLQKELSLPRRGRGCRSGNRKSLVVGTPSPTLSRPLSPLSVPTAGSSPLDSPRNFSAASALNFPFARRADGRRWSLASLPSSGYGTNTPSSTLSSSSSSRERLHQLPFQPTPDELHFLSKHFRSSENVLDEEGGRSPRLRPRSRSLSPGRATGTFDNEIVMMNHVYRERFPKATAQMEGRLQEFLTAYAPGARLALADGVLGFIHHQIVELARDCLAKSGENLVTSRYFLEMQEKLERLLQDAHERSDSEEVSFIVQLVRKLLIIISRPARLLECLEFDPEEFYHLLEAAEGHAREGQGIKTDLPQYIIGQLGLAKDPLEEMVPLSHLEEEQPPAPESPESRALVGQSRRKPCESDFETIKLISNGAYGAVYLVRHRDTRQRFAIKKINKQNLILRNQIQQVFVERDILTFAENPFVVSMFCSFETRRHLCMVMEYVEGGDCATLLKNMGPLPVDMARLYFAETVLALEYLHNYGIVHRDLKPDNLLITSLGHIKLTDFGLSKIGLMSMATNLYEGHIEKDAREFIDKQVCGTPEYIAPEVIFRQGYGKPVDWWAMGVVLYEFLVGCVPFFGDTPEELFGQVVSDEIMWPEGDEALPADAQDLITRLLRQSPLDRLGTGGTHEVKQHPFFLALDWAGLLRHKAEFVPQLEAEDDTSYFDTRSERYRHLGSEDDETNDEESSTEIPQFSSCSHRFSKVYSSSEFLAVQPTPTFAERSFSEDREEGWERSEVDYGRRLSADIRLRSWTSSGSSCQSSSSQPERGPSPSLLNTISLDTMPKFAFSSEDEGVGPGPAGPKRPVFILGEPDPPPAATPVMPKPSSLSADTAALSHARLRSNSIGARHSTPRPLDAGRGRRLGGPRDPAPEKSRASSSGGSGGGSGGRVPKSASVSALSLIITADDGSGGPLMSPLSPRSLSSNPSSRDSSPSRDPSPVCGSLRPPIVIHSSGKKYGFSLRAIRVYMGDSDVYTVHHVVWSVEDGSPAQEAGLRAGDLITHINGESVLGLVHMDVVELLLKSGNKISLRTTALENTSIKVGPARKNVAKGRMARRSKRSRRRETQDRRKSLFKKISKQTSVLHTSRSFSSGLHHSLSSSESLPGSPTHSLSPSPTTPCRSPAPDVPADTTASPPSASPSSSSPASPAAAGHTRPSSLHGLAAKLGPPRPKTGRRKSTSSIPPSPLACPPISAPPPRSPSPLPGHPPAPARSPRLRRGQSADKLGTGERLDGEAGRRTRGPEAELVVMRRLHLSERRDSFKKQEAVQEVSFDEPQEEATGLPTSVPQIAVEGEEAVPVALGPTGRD
Test [10] addresses Tyrosine-protein kinase ABL (Homo sapiens, UniProt P00519+P42684). The test can be described thus: Inhibition of ABL1/2 in human HeLa cells lysate at 50 uM pre incubated for 15 mins followed by ATP acyl phosphate probe addition and measured after 10 mins by LC-MS/MS analysis relative to control. The conditions noted are these: time 25.0 min. Type of test: subcellular. The essentials: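 HeLa cell lysates (5 mg/mL total protein) were preincubated with inhibitor at 0, 0.8, 2, 10 or 50 μM for 15 min. ATP or ADP acylphosphate probe was then added (5 μM final) for 10 min, and reactions were stopped with urea. Up to four fragment ions per kinase probe-peptide were quantified by targeted MS. % inhibition was taken relative to untreated lysate. Run in duplicate.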

In test [11] the target is Serine/threonine-protein kinase A-Raf (Homo sapiens, UniProt P10398). The test can be described thus: Inhibition of ARAF in human HeLa cells lysate pre incubated for 15 mins followed by ATP acyl phosphate probe addition and measured after 10 mins by LC-MS/MS analysis. Format: subcellular. Put shortly: as §1
Chain of Serine/threonine-protein kinase A-Raf (P10398 whole entry): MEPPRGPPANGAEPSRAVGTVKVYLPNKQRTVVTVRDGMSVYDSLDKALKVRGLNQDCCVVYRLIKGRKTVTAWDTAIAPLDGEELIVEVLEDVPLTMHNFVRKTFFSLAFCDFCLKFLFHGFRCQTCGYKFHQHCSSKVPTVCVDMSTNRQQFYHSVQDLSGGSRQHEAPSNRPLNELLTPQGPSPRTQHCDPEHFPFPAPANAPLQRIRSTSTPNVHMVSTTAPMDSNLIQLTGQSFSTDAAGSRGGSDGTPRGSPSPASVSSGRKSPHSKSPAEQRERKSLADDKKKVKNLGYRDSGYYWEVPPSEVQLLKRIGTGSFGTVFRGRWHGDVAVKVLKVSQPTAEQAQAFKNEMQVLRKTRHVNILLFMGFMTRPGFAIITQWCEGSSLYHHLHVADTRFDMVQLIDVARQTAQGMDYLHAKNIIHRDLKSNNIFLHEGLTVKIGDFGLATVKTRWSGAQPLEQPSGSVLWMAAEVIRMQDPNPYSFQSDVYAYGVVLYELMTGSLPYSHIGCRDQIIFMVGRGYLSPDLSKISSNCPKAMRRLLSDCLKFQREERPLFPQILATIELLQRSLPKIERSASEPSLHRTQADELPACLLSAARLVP
The target in test [12] is Mitogen-activated protein kinase kinase kinase 11 (Homo sapiens, UniProt Q16584). The test can be described thus: Inhibition of MLK3 in human HeLa cells lysate at 2 uM pre incubated for 15 mins followed by ATP acyl phosphate probe addition and measured after 10 mins by LC-MS/MS analysis relative to control. Type of test: subcellular. To be noted: time 25.0 min.
Test [13] deals with Phosphatidylinositol 3-kinase catalytic subunit type 3 (Homo sapiens, UniProt Q8NEB9). The test is described as follows: Inhibition of PIK3C3 in human HeLa cells lysate at 2 uM pre incubated for 15 mins followed by ATP acyl phosphate probe addition and measured after 10 mins by LC-MS/MS analysis relative to control. Format: subcellular. To be noted: time 25.0 min.
Chain of Phosphatidylinositol 3-kinase catalytic subunit type 3 (Q8NEB9 whole entry): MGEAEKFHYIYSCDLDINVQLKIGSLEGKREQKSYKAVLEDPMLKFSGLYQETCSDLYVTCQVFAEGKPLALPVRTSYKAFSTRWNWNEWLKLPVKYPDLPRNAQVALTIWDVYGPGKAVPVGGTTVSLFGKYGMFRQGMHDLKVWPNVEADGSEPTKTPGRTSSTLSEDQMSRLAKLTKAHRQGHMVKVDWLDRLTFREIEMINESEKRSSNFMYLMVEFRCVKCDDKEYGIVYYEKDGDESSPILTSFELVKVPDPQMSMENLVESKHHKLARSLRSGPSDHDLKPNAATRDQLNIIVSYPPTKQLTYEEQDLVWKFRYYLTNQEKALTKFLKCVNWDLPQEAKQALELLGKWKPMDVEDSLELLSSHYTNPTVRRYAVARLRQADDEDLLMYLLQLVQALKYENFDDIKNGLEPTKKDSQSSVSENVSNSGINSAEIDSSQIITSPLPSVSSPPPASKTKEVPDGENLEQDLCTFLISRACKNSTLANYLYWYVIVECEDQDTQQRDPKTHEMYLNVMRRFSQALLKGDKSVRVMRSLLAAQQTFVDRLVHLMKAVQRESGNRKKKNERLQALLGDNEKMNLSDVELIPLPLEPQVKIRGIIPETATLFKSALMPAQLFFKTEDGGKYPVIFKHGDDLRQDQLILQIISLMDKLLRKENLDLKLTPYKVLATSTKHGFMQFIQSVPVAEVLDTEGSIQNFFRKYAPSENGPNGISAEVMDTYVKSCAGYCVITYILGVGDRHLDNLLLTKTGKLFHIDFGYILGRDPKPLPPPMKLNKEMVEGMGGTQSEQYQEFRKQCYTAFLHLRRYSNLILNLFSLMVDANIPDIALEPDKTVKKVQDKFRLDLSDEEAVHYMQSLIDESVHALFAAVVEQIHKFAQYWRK
For test [14], the target named is Calcium/calmodulin-dependent protein kinase kinase 1 (Homo sapiens, UniProt Q8N5S9). The test is described as follows: Inhibition of CAMKK1 in human HeLa cells lysate pre incubated for 15 mins followed by ADP acyl phosphate probe addition and measured after 10 mins by LC-MS/MS analysis. Format: subcellular. Put shortly:
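KiNativ profiling in HeLa lysate (5 mg/mL total protein). Lysate incubated 15 min with inhibitor at 50, 10, 2, 0.8 or 0 μM. ATP or ADP acylphosphate probe then added (5 μM final) and reacted 10 min. Reaction stopped with urea and analysed by targeted MS, using up to four fragment ions per kinase peptide-probe conjugate. % inhibition taken against untreated lysate. Run in duplicate.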

In test [15] the target is Serine/threonine-protein kinase 38-like (Homo sapiens, UniProt Q9Y2H1). The test is described as follows: Inhibition of NDR2 in human HeLa cells lysate at 50 uM pre incubated for 15 mins followed by ADP acyl phosphate probe addition and measured after 10 mins by LC-MS/MS analysis relative to control. Type of test: subcellular. To be noted: time 25.0 min.
Test [16] can be described thus: Inhibition of PCTAIRE2/ICK in human HeLa cells lysate pre incubated for 15 mins followed by ADP acyl phosphate probe addition and measured after 10 mins by LC-MS/MS analysis. Format: subcellular.
The target of test [17] is Serine/threonine-protein kinase PLK4 (Homo sapiens, UniProt O00444). The test is described as follows: Binding affinity to PLK4 (unknown origin) assessed as dissociation constant by ATP-competition binding assay.
Test [18] is described as follows: Inhibition of KHS1/2 in human HeLa cells lysate at 10 uM pre incubated for 15 mins followed by ATP acyl phosphate probe addition and measured after 10 mins by LC-MS/MS analysis relative to control. To be noted: 25 min, condition cancer.

Among the data in ChEMBL document CHEMBL5661979, “Pharmacological inhibition of BMK1 suppresses tumor growth through promyelocytic leukemia protein” (Cancer Cell, 2010) are inhibition, IC50 and Kd values, retold here.

Broadly, the inhibition is the relative decrease from the control value, in per cent. Broadly, the IC50 is the concentration that gives 50% inhibition. Usually Kd stands for a measure of binding affinity in units of concentration.

Chain of Tyrosine-protein kinase ABL (P00519 whole entry, looked up, the tested form may be a part): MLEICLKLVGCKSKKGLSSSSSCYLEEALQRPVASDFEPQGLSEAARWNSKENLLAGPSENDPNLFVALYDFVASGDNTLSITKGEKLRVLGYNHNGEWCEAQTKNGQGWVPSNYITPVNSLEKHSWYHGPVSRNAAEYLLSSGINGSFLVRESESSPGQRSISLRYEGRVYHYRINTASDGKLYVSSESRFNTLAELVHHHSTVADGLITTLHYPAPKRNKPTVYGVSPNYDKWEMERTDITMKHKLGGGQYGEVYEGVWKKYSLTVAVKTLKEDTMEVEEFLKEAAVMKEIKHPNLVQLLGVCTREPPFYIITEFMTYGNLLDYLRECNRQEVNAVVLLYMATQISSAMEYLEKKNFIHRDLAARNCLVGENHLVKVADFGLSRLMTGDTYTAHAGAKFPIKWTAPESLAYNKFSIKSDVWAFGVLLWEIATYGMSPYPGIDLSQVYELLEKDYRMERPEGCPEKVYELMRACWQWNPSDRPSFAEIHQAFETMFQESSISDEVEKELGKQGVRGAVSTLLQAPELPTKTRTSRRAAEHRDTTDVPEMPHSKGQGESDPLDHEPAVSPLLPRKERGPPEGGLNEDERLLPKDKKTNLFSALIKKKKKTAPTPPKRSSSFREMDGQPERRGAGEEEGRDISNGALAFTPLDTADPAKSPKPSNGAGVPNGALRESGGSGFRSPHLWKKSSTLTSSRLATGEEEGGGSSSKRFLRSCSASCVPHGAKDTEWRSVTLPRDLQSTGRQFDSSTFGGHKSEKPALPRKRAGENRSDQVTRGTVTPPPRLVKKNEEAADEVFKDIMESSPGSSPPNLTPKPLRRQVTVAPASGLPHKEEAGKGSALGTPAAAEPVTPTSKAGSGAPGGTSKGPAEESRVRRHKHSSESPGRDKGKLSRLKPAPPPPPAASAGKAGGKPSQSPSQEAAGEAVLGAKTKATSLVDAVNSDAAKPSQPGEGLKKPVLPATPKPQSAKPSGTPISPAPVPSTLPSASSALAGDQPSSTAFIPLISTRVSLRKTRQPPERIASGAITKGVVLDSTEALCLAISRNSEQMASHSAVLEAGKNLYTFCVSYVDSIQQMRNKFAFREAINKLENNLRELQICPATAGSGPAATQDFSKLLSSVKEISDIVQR
Chain of Tyrosine-protein kinase ABL (P42684 whole entry, looked up, the tested form may be a part): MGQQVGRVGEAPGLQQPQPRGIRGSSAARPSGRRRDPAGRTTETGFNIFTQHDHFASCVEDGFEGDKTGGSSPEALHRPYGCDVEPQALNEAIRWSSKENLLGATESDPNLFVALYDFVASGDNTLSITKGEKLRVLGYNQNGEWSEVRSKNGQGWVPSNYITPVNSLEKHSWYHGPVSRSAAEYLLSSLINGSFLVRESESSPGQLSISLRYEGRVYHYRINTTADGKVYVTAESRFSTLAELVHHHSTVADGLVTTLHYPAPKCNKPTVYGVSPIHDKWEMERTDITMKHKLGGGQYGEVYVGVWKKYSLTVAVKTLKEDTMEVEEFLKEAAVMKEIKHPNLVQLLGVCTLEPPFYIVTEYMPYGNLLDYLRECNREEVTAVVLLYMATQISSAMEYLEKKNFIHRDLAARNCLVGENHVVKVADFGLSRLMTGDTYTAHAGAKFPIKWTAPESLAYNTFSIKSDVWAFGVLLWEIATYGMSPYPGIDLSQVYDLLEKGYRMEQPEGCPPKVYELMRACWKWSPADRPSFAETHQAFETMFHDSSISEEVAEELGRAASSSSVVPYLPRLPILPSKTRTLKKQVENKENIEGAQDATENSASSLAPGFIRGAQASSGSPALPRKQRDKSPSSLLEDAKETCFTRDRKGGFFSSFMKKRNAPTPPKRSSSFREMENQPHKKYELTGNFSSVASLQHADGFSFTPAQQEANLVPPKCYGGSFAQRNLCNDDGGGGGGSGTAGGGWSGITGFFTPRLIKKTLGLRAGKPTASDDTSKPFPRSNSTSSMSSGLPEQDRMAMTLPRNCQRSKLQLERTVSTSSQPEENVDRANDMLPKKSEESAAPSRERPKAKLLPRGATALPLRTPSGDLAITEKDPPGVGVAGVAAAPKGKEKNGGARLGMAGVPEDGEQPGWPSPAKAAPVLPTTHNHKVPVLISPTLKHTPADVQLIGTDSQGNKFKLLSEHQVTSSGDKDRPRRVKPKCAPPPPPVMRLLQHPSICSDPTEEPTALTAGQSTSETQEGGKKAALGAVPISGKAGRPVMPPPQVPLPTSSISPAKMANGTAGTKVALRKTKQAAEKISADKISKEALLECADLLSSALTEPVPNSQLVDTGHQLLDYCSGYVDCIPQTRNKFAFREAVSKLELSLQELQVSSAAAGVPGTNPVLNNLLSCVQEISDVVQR

As to `CCOc1cc(N2CCC(O)CC2)ccc1Nc1ncc2c(n1)N(C)c1ccccc1C(=O)N2C`, the inhibition in test [1] was 10.2%; in test [2], 2.5%; in test [4], 10.4%; in [6], 4.4%; in test [8] it was 13.3%; in [9] it was 2%. Further, the inhibition was 4.9% in test [10], 5.3% in [12], -0.4% in test [13] and 6.8% in test [15]. Also, the IC50 in [3], in test [11], in [14] and in [16] was > 50 µM each time. Moreover, the inhibition at 50 µM in test [5] and in test [7] was 2.5% throughout. Moreover, the Kd in test [17] was determined as 0.6 µM. Besides, in test [18], the inhibition at 10 µM was -11.1%.
